Source: ChEMBL document CHEMBL4732169, “Design and synthesis of mycobacterial pks13 inhibitors: Conformationally rigid tetracyclic molecules” (Eur J Med Chem, 2021)
Converted amounts (≈) assume the structure as drawn.

Legend:
Assay type in all cases: functional
[1] = test system: Mycobacterium tuberculosis; test: Antitubercular activity against isoniazid/rifampin resistance Mycobacterium tuberculosis KZN494 by MABA assay
Method in brief: (§1)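 Microplate alamar blue assay (MABA) against each Mtb strain, either H37Rv or a clinical isolate (drug-susceptible, MDR or XDR). MIC taken as the lowest concentration giving at least 90% reduction of the bacterial growth signal. Each value is the average of three individual measurements.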

[2] = test system: Mycobacterium tuberculosis; test: Antitubercular activity against multi drug resistance Mycobacterium tuberculosis V2475 by MABA assay; method in brief: as §1
[3] = test system: Mycobacterium tuberculosis; test: Antitubercular activity against isoniazid/rifampin/levofloxacin/ofloxacin/kanamycin extensively drug resistance Mycobacterium tuberculosis TF274 XDR by MABA assay; method in brief: as §1
[4] = test system: Mycobacterium tuberculosis; test: Antitubercular activity against extensively drug resistance Mycobacterium tuberculosis R506 XDR by MABA; method in brief: as §1

SMILES: O=c1[nH]c2cc(O)ccc2c2oc3ccc(O)c(CN4CCCCC4)c3c12
- MIC=<90 [1]: 0.0313 µg/mL (≈ 0.0859 µM)
- MIC=<90 [2]: 0.0625 µg/mL (≈ 0.172 µM)
- MIC=<90 [3]: 0.0156 µg/mL (≈ 0.0428 µM)
- MIC=<90 [4]: 0.0156 µg/mL (≈ 0.0428 µM)

SMILES: CC1COc2c(N3CCN(C)CC3)c(F)cc3c(=O)c(C(=O)O)cn1c23 (configuration not stated) [OFLOXACIN]
- MIC=<90 [1]: 0.5 µg/mL (≈ 1.38 µM)
- MIC=<90 [2]: 0.5 µg/mL (≈ 1.38 µM)
- MIC=<90 [3]: 8 µg/mL (≈ 22.1 µM)
- MIC=<90 [4]: 4 µg/mL (≈ 11.1 µM)

SMILES: NNC(=O)c1ccncc1 [ISONIAZID]
- MIC=<90 [1]: 16 µg/mL (≈ 117 µM)
- MIC=<90 [2]: 16 µg/mL (≈ 117 µM)
- MIC=<90 [3]: 8 µg/mL (≈ 58.3 µM)
- MIC=<90 [4]: 8 µg/mL (≈ 58.3 µM)

SMILES: CO[C@H]1/C=C/O[C@@]2(C)Oc3c(C)c(O)c4c(O)c(c(/C=N/N5CCN(C)CC5)c(O)c4c3C2=O)NC(=O)/C(C)=C\C=C\[C@H](C)[C@H](O)[C@@H](C)[C@@H](O)[C@@H](C)[C@H](OC(C)=O)[C@@H]1C [RIFAMPIN]
- MIC=<90 [1]: 128 µg/mL (≈ 156 µM)
- MIC=<90 [2]: 4 µg/mL (≈ 4.86 µM)
- MIC=<90 [3]: >128 µg/mL
- MIC=<90 [4]: >128 µg/mL

SMILES: C[C@H]1COc2c(N3CCN(C)CC3)c(F)cc3c(=O)c(C(=O)O)cn1c23.C[C@H]1COc2c(N3CCN(C)CC3)c(F)cc3c(=O)c(C(=O)O)cn1c23.O [LEVOFLOXACIN]
- MIC=<90 [3]: 1 µg/mL
- MIC=<90 [4]: 2 µg/mL

SMILES: NC[C@H]1O[C@H](O[C@H]2[C@H](O)[C@@H](O[C@H]3O[C@H](CO)[C@@H](O)[C@H](N)[C@H]3O)[C@H](N)C[C@@H]2N)[C@H](O)[C@@H](O)[C@@H]1O [KANAMYCIN]
- MIC=<90 [1]: 2 µg/mL (≈ 4.13 µM)
- MIC=<90 [2]: 2 µg/mL (≈ 4.13 µM)
- MIC=<90 [3]: >128 µg/mL
- MIC=<90 [4]: >128 µg/mL
